Measurements reported in ChEMBL document CHEMBL1142492 (J Med Chem, 2008).

Columns and labels:
[1] = target: Serine/threonine-protein kinase PAK 5 (Homo sapiens) (UniProt Q9P286); experiment: Inhibition of PAK7/PAK5 at 3 uM
[2] = target: Cyclin-dependent kinase 11A (Homo sapiens) (UniProt Q9UQ88); experiment: Inhibition of CDC2L2 at 3 uM
[3] = target: Atypical kinase COQ8B, mitochondrial (Homo sapiens) (UniProt Q96D53); experiment: Inhibition of ADCK4 at 3 uM
[4] = target: Casein kinase I isoform delta (Homo sapiens) (UniProt P48730); experiment: Inhibition of CSNK1D at 3 uM
[5] = target: Dual specificity mitogen-activated protein kinase kinase 6 (Homo sapiens) (UniProt P52564); experiment: Inhibition of MEK6 at 3 uM
Rattus norvegicus [6] = species: Rattus norvegicus; conditions: 3 uM
[7] = target: Serine/threonine-protein kinase Nek5 (Homo sapiens) (UniProt Q6P3R8); experiment: Inhibition of NEK5 at 3 uM
[8] = target: Mitogen-activated protein kinase 14 (Homo sapiens) (UniProt Q16539); experiment: Inhibition of p38-alpha at 3 uM
[9] = target: T1, Epidermal growth factor receptor (Homo sapiens) (UniProt P04626+P00533+Q15303+P21860); experiment: Inhibition of EGFR E746-A750del mutant at 3 uM; assay type: protein assay
[10] = target: Tyrosine-protein kinase Lyn (Homo sapiens) (UniProt P07948); experiment: Inhibition of LYN at 3 uM
[11] = tested on: Mast/stem cell growth factor receptor Kit (Homo sapiens), P10721 [V559D,V654A]; experiment: Inhibition of KIT V559D,V654A mutant at 3 uM
[12] = target: Mitogen-activated protein kinase kinase kinase 20 (Homo sapiens) (UniProt Q9NYL2); experiment: Inhibition of ZAK at 3 uM
[13] = target: Calcium/calmodulin-dependent protein kinase type II subunit gamma (Homo sapiens) (UniProt Q13555); experiment: Inhibition of CAMK2G at 3 uM
[14] = target: Serine/threonine-protein kinase PAK 1 (Homo sapiens) (UniProt Q13153); experiment: Inhibition of PAK1 at 3 uM
[15] = tested on: Tyrosine-protein kinase ABL1 (Homo sapiens), P00519 [H396P]; experiment: Inhibition of ABL1 H396P mutant at 3 uM
[16] = target: T1, Epidermal growth factor receptor (Homo sapiens); experiment: Inhibition of EGFR L747-S752del,P753S mutant at 3 uM; assay type: protein assay
[17] = Half life in Sprague-Dawley rat at 1 mg/kg, iv; conditions: in vivo
[18] = target: Adenosine receptor A2a (Homo sapiens) (UniProt P29274); experiment: Inhibition of human adenosine A2A receptor at 3 uM
Outline: (§1)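 Counter-screen binding/enzyme panel at single 3 μM, n=2; results as percent inhibition. Species per target as listed (rat NMDA, GABAA sites; human receptors, transporters; rabbit ACE).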

[19] = target: Mitogen-activated protein kinase kinase kinase kinase 3 (Homo sapiens) (UniProt Q8IVH8); experiment: Inhibition of MAP4K3 at 3 uM
[20] = target: Dual specificity mitogen-activated protein kinase kinase 4 (Homo sapiens) (UniProt P45985); experiment: Inhibition of MEK4 at 3 uM
[21] = target: 5'-AMP-activated protein kinase catalytic subunit alpha-2 (Homo sapiens) (UniProt P54646); experiment: Inhibition of AMPKalpha2 at 3 uM
[22] = target: Serine/threonine-protein kinase LATS2 (Homo sapiens) (UniProt Q9NRM7); experiment: Inhibition of LATS2 at 3 uM
[23] = target: Casein kinase I isoform gamma-3 (Homo sapiens) (UniProt Q9Y6M4); experiment: Inhibition of CSNK1G3 at 3 uM
[24] = target: Mitogen-activated protein kinase kinase kinase kinase 2 (Homo sapiens) (UniProt Q12851); experiment: Inhibition of MAP4K2 at 3 uM
[25] = target: Serine/threonine-protein kinase D1 (Homo sapiens) (UniProt Q15139); experiment: Inhibition of PRKD1 at 3 uM
[26] = target: Dual specificity mitogen-activated protein kinase kinase 2 (Homo sapiens) (UniProt P36507); experiment: Inhibition of MEK2 at 3 uM
[27] = target: Myosin light chain kinase family member 4 (Homo sapiens) (UniProt Q86YV6); experiment: Inhibition of SgK085 at 3 uM
[28] = target: Serine/threonine-protein kinase PAK 2 (Homo sapiens) (UniProt Q13177); experiment: Inhibition of PAK2 at 3 uM
[29] = target: Mitogen-activated protein kinase kinase kinase 4 (Homo sapiens) (UniProt Q9Y6R4); experiment: Inhibition of MAP3K4 at 3 uM
[30] = target: Beta-2 adrenergic receptor (Homo sapiens) (UniProt P07550); experiment: Inhibition of human adrenergic beta2 receptor at 3 uM; outline: as §1
[31] = target: Serine/threonine-protein kinase 17B (Homo sapiens) (UniProt O94768); experiment: Inhibition of DRAK2 at 3 uM
[32] = target: Serine/threonine-protein kinase BRSK1 (Homo sapiens) (UniProt Q8TDC3); experiment: Inhibition of BRSK1 at 3 uM
[33] = tested on: Epidermal growth factor receptor (Homo sapiens), P00533 [L861Q]; experiment: Inhibition of EGFR L861Q mutant at 3 uM; assay type: protein assay
Outline: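 Single-concentration kinase panel scoring: each value is the percentage of enzyme activity remaining relative to a DMSO-only control. An activity statistically indistinct from DMSO control was scored "no hit".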

[34] = target: Dual specificity mitogen-activated protein kinase kinase 3 (Homo sapiens) (UniProt P46734); experiment: Inhibition of MEK3 at 3 uM
[35] = target: Mitogen-activated protein kinase 13 (Homo sapiens) (UniProt O15264); experiment: Inhibition of p38-delta at 3 uM
[36] = target: Myosin-IIIa (Homo sapiens) (UniProt Q8NEV4); experiment: Inhibition of MYO3A at 3 uM
[37] = tested on: Tyrosine-protein kinase ABL1 (Homo sapiens), P00519 [M351T]; experiment: Inhibition of ABL1 M351T mutant at 3 uM
[38] = target: Muscarinic acetylcholine receptor M1 (Homo sapiens) (UniProt P11229); experiment: Inhibition of human muscarinic M1 receptor at 3 uM; outline: as §1
Rattus norvegicus [39] = species: Rattus norvegicus; conditions: 3 uM; remark: listed apart in the source
[40] = target: Androgen receptor (Rattus norvegicus) (UniProt P15207); experiment: Inhibition of rat androgen receptor at 3 uM
[41] = target: Atypical kinase COQ8A, mitochondrial (Homo sapiens) (UniProt Q8NI60); experiment: Inhibition of ADCK3 at 3 uM
[42] = target: Serine/threonine-protein kinase 10 (Homo sapiens) (UniProt O94804); experiment: Inhibition of LOK at 3 uM
[43] = target: Focal adhesion kinase 1 (Homo sapiens) (UniProt Q05397); experiment: Inhibition of PTK2 at 3 uM
[44] = target: Cyclin-dependent kinase 19 (Homo sapiens) (UniProt Q9BWU1); experiment: Inhibition of CDK11 at 3 uM
[45] = target: Serine/threonine-protein kinase D2 (Homo sapiens) (UniProt Q9BZL6); experiment: Inhibition of PRKD2 at 3 uM
[46] = target: Pyroglutamylated RF-amide peptide receptor (Homo sapiens) (UniProt Q96P65); experiment: Inhibition of human GPR103 at 3 uM; outline: as §1

Chain of Tyrosine-protein kinase Lyn (Homo sapiens) (P07948 2-512 limits assumed): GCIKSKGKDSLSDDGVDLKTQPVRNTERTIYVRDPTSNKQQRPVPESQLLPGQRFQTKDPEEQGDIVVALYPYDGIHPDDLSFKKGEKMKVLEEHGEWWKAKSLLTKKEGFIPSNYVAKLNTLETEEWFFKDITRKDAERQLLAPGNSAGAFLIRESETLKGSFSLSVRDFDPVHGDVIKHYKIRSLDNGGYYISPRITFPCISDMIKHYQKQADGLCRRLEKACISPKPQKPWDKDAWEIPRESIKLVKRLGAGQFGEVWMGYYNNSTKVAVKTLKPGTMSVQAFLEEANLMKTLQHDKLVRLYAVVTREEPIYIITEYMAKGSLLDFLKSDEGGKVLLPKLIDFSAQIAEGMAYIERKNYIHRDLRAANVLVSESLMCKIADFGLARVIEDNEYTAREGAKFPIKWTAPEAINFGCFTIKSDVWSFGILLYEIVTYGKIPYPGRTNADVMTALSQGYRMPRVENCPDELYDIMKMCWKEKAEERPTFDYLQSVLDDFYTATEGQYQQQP
Chain of Myosin-IIIa (Homo sapiens) (Q8NEV4 whole entry): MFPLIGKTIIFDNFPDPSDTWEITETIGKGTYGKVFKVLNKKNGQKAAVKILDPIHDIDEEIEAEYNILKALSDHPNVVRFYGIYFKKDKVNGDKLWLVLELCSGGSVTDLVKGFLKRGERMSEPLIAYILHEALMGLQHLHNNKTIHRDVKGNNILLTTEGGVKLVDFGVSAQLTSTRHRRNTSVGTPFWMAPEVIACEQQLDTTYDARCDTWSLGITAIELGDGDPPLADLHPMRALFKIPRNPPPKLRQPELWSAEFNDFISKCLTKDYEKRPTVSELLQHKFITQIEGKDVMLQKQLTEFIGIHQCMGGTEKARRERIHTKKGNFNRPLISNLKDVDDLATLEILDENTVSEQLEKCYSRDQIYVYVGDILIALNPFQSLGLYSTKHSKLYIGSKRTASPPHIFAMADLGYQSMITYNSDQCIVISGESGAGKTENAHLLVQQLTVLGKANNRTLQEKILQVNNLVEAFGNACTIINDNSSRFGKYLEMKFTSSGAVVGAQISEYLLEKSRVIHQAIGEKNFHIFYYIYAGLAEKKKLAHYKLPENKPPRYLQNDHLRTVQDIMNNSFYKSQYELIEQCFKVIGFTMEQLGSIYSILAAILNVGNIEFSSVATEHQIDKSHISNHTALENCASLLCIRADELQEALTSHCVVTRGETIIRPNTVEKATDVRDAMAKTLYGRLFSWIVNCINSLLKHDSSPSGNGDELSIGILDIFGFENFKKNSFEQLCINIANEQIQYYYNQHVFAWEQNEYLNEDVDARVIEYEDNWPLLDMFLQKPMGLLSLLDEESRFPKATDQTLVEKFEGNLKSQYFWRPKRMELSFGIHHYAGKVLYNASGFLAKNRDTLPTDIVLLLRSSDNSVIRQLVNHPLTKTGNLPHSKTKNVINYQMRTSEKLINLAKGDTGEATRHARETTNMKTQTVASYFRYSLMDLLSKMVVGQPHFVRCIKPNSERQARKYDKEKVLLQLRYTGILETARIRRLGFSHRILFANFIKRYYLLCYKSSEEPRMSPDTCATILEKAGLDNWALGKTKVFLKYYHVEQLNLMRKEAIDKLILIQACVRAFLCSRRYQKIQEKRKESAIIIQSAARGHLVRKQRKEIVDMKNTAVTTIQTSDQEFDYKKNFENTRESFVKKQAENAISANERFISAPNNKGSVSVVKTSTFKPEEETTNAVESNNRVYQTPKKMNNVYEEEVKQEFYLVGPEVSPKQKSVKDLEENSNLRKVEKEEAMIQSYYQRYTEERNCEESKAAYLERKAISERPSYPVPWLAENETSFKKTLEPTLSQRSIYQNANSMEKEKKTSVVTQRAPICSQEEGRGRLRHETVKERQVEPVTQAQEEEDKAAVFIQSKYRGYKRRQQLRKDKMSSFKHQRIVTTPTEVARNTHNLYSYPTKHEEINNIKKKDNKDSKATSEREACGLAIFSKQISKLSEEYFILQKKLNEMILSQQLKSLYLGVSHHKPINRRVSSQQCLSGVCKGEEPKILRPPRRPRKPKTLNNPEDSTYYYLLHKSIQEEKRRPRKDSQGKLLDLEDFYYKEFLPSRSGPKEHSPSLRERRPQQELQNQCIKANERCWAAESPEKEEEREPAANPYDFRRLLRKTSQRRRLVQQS
Chain of Serine/threonine-protein kinase 17B (Homo sapiens) (O94768 whole entry): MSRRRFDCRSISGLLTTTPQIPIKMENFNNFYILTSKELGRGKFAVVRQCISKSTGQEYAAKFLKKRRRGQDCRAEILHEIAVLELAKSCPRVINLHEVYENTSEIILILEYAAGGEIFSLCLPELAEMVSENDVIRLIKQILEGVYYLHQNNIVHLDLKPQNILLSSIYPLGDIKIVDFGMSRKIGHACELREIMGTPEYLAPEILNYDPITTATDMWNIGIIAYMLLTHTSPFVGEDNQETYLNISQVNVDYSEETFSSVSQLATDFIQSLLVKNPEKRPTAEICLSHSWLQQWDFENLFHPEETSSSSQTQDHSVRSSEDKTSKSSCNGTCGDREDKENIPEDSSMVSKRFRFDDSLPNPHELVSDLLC
Chain of Cyclin-dependent kinase 19 (Homo sapiens) (Q9BWU1 whole entry): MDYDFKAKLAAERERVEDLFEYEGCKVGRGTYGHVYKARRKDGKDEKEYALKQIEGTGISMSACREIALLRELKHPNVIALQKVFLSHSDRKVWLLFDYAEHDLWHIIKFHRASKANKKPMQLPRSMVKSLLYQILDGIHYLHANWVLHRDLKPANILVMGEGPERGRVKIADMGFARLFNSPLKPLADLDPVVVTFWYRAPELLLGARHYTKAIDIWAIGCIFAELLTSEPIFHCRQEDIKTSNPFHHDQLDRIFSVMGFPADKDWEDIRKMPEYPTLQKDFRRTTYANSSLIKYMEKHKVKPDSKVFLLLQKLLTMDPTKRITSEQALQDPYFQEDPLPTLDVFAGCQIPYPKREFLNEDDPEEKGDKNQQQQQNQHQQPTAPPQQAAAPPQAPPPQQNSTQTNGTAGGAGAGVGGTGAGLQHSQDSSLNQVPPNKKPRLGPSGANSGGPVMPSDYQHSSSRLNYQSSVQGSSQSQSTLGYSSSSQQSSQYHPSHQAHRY
Chain of Serine/threonine-protein kinase LATS2 (Homo sapiens) (Q9NRM7 whole entry, canonical isoform): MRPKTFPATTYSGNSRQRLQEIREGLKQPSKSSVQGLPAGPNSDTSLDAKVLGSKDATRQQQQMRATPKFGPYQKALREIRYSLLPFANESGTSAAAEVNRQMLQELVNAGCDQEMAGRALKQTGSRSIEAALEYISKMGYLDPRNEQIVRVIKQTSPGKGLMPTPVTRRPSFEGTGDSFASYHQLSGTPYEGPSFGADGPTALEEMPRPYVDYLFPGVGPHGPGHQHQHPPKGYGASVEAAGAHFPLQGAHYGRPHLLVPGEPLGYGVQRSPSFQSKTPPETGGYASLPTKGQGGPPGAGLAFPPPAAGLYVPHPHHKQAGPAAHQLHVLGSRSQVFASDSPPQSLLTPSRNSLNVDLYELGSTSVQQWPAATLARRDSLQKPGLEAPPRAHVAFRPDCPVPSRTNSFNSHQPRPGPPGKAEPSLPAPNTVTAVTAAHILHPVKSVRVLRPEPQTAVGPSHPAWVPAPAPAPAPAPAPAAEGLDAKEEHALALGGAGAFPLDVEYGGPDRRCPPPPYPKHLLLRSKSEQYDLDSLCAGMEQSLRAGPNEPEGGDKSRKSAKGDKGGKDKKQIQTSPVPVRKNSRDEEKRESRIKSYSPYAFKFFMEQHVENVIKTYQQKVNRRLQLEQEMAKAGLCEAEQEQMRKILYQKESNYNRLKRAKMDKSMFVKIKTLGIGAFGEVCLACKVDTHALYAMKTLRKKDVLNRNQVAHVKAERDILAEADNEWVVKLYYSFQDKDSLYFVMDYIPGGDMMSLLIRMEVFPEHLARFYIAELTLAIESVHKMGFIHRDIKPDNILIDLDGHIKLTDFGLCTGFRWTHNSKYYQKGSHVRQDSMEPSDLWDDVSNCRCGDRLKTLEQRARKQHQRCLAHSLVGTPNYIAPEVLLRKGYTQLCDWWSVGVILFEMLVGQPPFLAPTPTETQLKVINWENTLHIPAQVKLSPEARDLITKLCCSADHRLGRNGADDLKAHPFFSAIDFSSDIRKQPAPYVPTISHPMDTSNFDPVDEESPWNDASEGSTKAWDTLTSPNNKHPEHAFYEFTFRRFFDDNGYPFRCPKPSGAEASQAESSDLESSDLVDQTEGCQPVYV
Chain of Dual specificity mitogen-activated protein kinase kinase 4 (Homo sapiens) (P45985 whole entry): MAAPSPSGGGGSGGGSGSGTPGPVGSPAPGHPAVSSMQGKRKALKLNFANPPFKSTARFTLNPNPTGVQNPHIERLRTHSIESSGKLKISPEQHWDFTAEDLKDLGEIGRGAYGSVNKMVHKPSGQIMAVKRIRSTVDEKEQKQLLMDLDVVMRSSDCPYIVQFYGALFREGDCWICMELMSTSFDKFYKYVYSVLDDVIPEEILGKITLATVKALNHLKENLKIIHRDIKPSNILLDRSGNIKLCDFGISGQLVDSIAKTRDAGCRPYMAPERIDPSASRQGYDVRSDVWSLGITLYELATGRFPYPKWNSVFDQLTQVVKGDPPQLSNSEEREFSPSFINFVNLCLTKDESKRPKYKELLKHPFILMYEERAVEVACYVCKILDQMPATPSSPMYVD
Chain of Atypical kinase COQ8A, mitochondrial (Homo sapiens) (Q8NI60 163-647 limits assumed): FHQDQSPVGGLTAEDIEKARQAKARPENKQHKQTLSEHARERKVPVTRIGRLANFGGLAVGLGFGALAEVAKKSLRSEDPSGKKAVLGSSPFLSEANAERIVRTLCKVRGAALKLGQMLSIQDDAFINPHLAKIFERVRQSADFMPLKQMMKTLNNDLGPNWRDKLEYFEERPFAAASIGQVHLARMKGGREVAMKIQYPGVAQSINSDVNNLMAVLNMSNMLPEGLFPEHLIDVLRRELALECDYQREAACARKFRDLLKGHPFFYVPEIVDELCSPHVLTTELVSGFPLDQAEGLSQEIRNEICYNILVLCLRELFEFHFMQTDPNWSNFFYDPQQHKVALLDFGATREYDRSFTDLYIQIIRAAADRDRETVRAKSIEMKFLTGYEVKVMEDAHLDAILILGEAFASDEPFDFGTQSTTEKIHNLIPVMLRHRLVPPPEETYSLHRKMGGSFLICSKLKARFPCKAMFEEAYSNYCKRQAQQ

Q: Which results are given for `CN(C)CCOc1cc(-c2cn[nH]c2)ccc1NC(=O)C1COc2ccccc2O1` (stereo unspecified) [SR-3677]?
A: inhibition [1]: < 10%; inhibition [2]: < 10%; inhibition [3]: < 10%; inhibition [4]: < 10%; inhibition [5]: < 10%; inhibition (Rattus norvegicus [6]): -6%; inhibition [7]: < 10%; inhibition [8]: < 10%; inhibition [9]: < 10%; inhibition [10]: < 10%; inhibition [11]: < 10%; inhibition [12]: < 10%; inhibition [13]: < 10%; inhibition [14]: < 10%; inhibition [15]: < 10%; inhibition [16]: < 10%; half-life [17]: 48 min; inhibition [18]: 5%; inhibition [19]: < 10%; inhibition [20]: < 10%; inhibition [21]: < 10%; inhibition [22]: 88%; inhibition [23]: < 10%; inhibition [24]: < 10%; inhibition [25]: < 10%; inhibition [26]: < 10%; inhibition [27]: < 10%; inhibition [28]: < 10%; inhibition [29]: < 10%; inhibition [30]: 19%; inhibition [31]: < 10%; inhibition [32]: < 10%; inhibition [33]: < 10%; inhibition [34]: < 10%; inhibition [35]: < 10%; inhibition [36]: < 10%; inhibition [37]: < 10%; inhibition [38]: 6%; inhibition (Rattus norvegicus [39]): 24%; inhibition [40]: 10%; inhibition [41]: < 10%; inhibition [42]: < 10%; inhibition [43]: < 10%; inhibition [44]: < 10%; inhibition [45]: < 10%; inhibition [46]: 25%
